The source of these data is ChEMBL document CHEMBL2074473, “Inhibitory effect of a bitter melon extract on the P-glycoprotein activity in intestinal Caco-2 cells” (Br J Pharmacol, 2004).

T1 sequence (P08183 whole entry): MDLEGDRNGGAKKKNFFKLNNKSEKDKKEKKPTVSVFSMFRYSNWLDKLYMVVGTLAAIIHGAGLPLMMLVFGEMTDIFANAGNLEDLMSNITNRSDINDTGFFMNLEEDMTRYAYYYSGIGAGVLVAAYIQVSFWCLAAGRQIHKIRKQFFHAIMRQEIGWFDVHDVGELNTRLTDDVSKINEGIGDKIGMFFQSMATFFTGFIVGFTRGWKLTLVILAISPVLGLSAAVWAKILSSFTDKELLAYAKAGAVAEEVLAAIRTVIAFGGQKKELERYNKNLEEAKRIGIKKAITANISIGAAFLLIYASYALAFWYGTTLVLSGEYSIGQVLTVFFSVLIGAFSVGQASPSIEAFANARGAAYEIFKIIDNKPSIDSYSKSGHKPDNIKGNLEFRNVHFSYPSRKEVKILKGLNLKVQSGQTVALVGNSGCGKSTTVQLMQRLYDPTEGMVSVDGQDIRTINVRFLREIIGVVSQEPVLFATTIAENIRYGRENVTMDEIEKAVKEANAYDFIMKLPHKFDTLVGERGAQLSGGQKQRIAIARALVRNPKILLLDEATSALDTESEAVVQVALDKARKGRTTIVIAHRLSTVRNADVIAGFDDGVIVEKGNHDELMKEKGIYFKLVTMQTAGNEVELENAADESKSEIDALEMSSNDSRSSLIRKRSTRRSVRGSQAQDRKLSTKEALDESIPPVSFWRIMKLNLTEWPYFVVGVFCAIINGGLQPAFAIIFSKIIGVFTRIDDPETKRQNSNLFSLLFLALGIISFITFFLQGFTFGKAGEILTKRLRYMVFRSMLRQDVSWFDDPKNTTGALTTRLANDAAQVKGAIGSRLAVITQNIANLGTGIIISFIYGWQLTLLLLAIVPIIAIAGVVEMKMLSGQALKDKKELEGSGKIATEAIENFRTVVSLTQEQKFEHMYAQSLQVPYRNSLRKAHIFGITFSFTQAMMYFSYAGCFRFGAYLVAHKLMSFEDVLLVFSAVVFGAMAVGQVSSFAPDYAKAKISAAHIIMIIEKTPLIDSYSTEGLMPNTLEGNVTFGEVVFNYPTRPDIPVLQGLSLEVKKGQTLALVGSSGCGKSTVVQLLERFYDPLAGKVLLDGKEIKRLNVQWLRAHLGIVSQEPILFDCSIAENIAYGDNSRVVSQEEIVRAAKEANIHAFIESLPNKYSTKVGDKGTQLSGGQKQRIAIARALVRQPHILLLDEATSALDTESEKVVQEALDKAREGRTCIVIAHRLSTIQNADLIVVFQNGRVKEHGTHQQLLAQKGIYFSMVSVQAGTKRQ

The first series deals with T1, ATP-dependent translocase ABCB1 (Homo sapiens, UniProt P08183). Put plainly: TP_TRANSPORTER: Daunomycin accumulation in Caco-2 cells. Format: functional, cell-based. The gist of the method:
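Caco-2 monolayers (passages 40–66) grown 14 days on collagen-coated 24-well plates. After two PBS washes and equilibration in HBSS with 4 mM bicarbonate and 10 mM HEPES, pH 7.4, cells were incubated with 40 nM [3H]-daunomycin ± sample for 2 h at 37°C. Ice-cold PBS/0.05% azide washes, Triton X-100 lysis, scintillation counting. Expressed as % of control, mean±s.d., n=3.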
For the compound `CC/C=C/C/C=C/C/C=C/CCCCCCCC(=O)OCC(O)CO` (stereo unspecified) [1-Monolinolenin], the Activity entry is “inhibitor [+]”.

For the compound `CCCCCCCCCCCCCCCC(=O)O.OCC(O)CO` [PALMITIC ACID + GLYCEROL], the Activity entry was “is not an inhibitor [-]”.

Consider `CCCCCCCCCCCCCCCC(=O)OCC(O)COC(=O)CCCCCCCCCCCCCCC` [1,3-Dipalmitin], for which the Activity entry was “is not an inhibitor [-]”.

As to `CCCCCCCCCCCCCCCC(=O)O` [PALMITIC ACID], the Activity entry was “is not an inhibitor [-]”.

As to `CCCCCCCC(=O)OCC(O)CO` (stereo unspecified) [MONOCTANOIN COMPONENT A], the Activity result was “inhibitor [+]”.

For `CCCCCC/C=C\CCCCCCCC(=O)OCC(O)CO` (stereo unspecified) [1-Monopalmitolein], the Activity entry was “inhibitor [+]”.

For `CCCCCCCCCCCCCC(=O)OCC(O)CO` (stereo unspecified), the Activity result is “inhibitor [+]”.

Take `CCCCCCCCCCCCCCCC(=O)OCC(O)CO` (stereo unspecified) [1-Monopalmitin]: the Activity entry is “inhibitor [+]”.

Turning to `CCCCCCCCCCCCCCCC(=O)OCC(COC(=O)CCCCCCCCCCCCCCC)OC(=O)CCCCCCCCCCCCCCC` [TRIPALMITIN], the Activity result is “is not an inhibitor [-]”.

Turning to `CCCCCCCCCCCC(=O)OCC(O)CO` (stereo unspecified) [GLYCEROL MONOLAURATE], the Activity result is “inhibitor [+]”.

As for `CCCCCCCCCC(=O)OCC(O)CO` (stereo unspecified) [MONOCTANOIN COMPONENT B], the Activity entry is “inhibitor [+]”.

Turning to `CCCCC/C=C/C/C=C/CCCCCCCC(=O)OCC(O)CO` (stereo unspecified) [1-Monolinolein], the Activity entry was “inhibitor [+]”.

With `CCCCCCCCCCCCCCCCCC(=O)OCC(O)CO` (stereo unspecified) [GLYCERYL MONOSTEARATE], the Activity result is “inhibitor [+]”.

For `OCC(O)CO` [GLYCERIN], the Activity entry was “is not an inhibitor [-]”.

Consider `CCCCCCCCCCCCCCCC(=O)OCC(CO)OC(=O)CCCCCCCCCCCCCCC` (stereo unspecified) [1,2-Dipalmitin], for which the Activity result is “is not an inhibitor [-]”.

Another series concerns the target T1, ATP-dependent translocase ABCB1. Put plainly: TP_TRANSPORTER: Rhodamine 123 accumulation in Caco-2 cells. Format: functional, cell-based. The gist of the method:
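Caco-2 monolayers (passages 40–66) grown 14 days on collagen-coated 24-well plates. Cells were equilibrated in HBSS with 4 mM bicarbonate and 10 mM HEPES, pH 7.4, then exposed to 15 μM rhodamine-123 ± sample (2 mg ml−1 extracts) for 2 h at 37°C. After ice-cold PBS/0.05% azide washes, fluorescence was read at ex 485/em 544 nm. Expressed as % of control, mean±s.d., n=4.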
Regarding BITTER MELON, the Activity result was “inhibitor [+]”.
